Results on seven molecules are retold here after ChEMBL document CHEMBL1139794, “Anti-AIDS agents 66: syntheses and anti-HIV activity of phenolic and aza 3',4'-di-O-(-)-camphanoyl-(+)-cis-khellactone (DCK) derivatives” (Bioorg Med Chem, 2007).

One series concerns H9. Briefly: Reduction in cell viability of human H9 cells. It counts as cell-based.
Series [1] relates to Human immunodeficiency virus 1. Briefly: Antiviral activity against HIV1 3B replication in H9 cells. It counts as functional, organism-based. The conditions noted are these: Human immunodeficiency virus 1, 3B.
Series [2] in a line: Metabolic stability in human liver microsomes assessed as half life at 1 uM. It counts as ADME, Microsome. The method, boiled down:
(§1)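 Compound in 100 mM sodium phosphate, pH 7.4, with 0.1 mg/mL human liver microsomes and 5 mM MgCl2. Preincubated 10 min at 37 °C, then started with NADPH (15 mM stock). Run in duplicate, with NADPH-free controls. Sampled at 0–60 min and quenched in ice-cold acetonitrile with internal standard. Quantified by HPLC-UV; % remaining relative to 0 min gave t1/2, and scaled Clint in L/min/kg.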

Series [3] in a line: Therapeutic index, ratio of IC50 for human H9 cells to EC50 for HIV1 3B. It counts as cell-based. The conditions noted are these: read-out: Ratio IC50/EC50.
A further series concerns Liver microsomes. Briefly: Intrinsic clearance in human liver microsomes at 1 uM. It is filed as ADME, Microsome. In short, it runs like this: as §1
On the technique in general: Microsomes from liver hold many membrane-bound enzymes, among them those of drug oxidation.

Structures are written as SMILES.

Usually IC50 stands for the midpoint of a concentration-inhibition curve. A lower IC50 goes with inhibition by little substance. Usually EC50 stands for the concentration at which the effect is half-maximal. A high value points to weaker potency. One may read the half-life as the time in which the quantity being followed falls by half. The molecule `Cc1c(O)c2ccc3c(c2oc1=O)[C@@H](OC(=O)C12CCC(C)(C(=O)O1)C2(C)C)[C@@H](OC(=O)C12CCC(C)(C(=O)O1)C2(C)C)C(C)(C)O3` (some centres undefined) returned an IC50 in the series on H9 of 31 µM. In series [1], this molecule gave a concentration for a half-maximal effect (EC50) of 2.1 µM. Further, the half-life at 1 µM in series [2] is 3.5 min. In addition, the selectivity ratio in series [3] is 15. In the series on Liver microsomes, the clearance amounted to 120 L/h/kg.

For `CC1(C)Oc2ccc3c(O)cc(=O)oc3c2[C@@H](OC(=O)C23CCC(C)(C(=O)O2)C3(C)C)[C@H]1OC(=O)C12CCC(C)(C(=O)O1)C2(C)C` (some centres undefined), the half-maximal inhibitory concentration (IC50) in the series with H9 was above 40 µM. In addition, the EC50 in series [1] amounted to 15 µM. Besides, the selectivity ratio in series [3] was above 3.

Consider `Cc1cc2c(c3oc(=O)cc(O)c13)[C@@H](OC(=O)C13CCC(C)(C(=O)O1)C3(C)C)[C@@H](OC(=O)C13CCC(C)(C(=O)O1)C3(C)C)C(C)(C)O2` (some centres undefined), for which, in the series on H9, it took 14 µM to reach half-maximal inhibition (IC50). The EC50 in series [1] was determined as 1.2 µM. Further, the selectivity ratio in series [3] came to 12.

In the series with H9, `Cc1cc(=O)oc2c3c(c(O)cc12)OC(C)(C)[C@H](OC(=O)C12CCC(C)(C(=O)O1)C2(C)C)[C@@H]3OC(=O)C12CCC(C)(C(=O)O1)C2(C)C` (some centres undefined) gave an IC50 above 38 µM. Also, in series [1], the EC50 amounted to 1.5 µM. The half-life at 1 µM in series [2] came to 3.1 min. In addition, the selectivity ratio in series [3] is above 25. Also, in the series on Liver microsomes, the clearance is 138 L/h/kg.

With `Cc1cc(=O)oc2c3c(ccc12)NC(C)(C)[C@H](OC(=O)C12CCC(C)(C(=O)O1)C2(C)C)[C@@H]3OC(=O)C12CCC(C)(C(=O)O1)C2(C)C` (some centres undefined), the concentration for half-maximal inhibition (IC50) in the series with H9 was above 32 µM. The molecule further returned a half-maximal effective concentration (EC50) in series [1] of 0.77 µM. Further, in series [2], the half-life at 1 µM came out at 9.6 min. Moreover, in series [3], the selectivity ratio is above 42. Further, the clearance with Liver microsomes was 42 L/h/kg.

On to `Cc1cc(=O)oc2c3c(ccc12)OC(C)(C)[C@H](OC(=O)C12CCC(C)(C(=O)O1)C2(C)C)[C@@H]3OC(=O)C12CCC(C)(C(=O)O1)C2(C)C` (some centres undefined), for which the 50% inhibitory concentration (IC50) in the series with H9 is above 10 µM. In series [1], the EC50 came to 0.02 µM. The half-life at 1 µM in series [2] turned out to be 3.4 min. Further, the selectivity ratio in series [3] was above 500. In the series with Liver microsomes, this molecule had a clearance of 120 L/h/kg.

The molecule `Cc1cn([C@H]2C[C@H](N=[N+]=[N-])[C@@H](CO)O2)c(=O)[nH]c1=O` [ZIDOVUDINE] returned a half-inhibitory concentration (IC50) in the series on H9 of 1900 µM. This molecule registered an EC50 in series [1] of 0.05 µM. Besides, the selectivity ratio in series [3] was found to be 38000.
